Series [1] relates to Human immunodeficiency virus 1. As to the kind of experiment: Antiviral activity against HIV-1 RES056 harboring RT K103N/Y181C mutant gene infected human MT4 cells assessed as inhibition in viral syncytium formation by MTT assay. Type of series: functional, organism-based. To be noted: Human immunodeficiency virus 1, RES056, MT4. In short, it runs like this:
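MT-4 cells infected with double-mutant RT (K103N/Y181C) HIV-1 RES056; compounds added as serial fivefold dilutions in triplicate wells with mock-infected parallels. Cells at 6 × 10⁵ cells/mL. Viability read by MTT after five days at 540 and 690 nm, median OD of three wells. EC50 is the concentration inhibiting virus-induced syncytium formation by 50%.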

Series [2] concerns Human immunodeficiency virus 1. As to the kind of experiment: Antiviral activity against HIV-1 3B infected human MT4 cells assessed as inhibition in viral syncytium formation by MTT assay. It counts as functional, organism-based. The conditions noted are these: Human immunodeficiency virus 1, 3B. The method, boiled down: (§1)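 MT-4 cells (6 × 10⁵ cells/mL) infected with HIV-1 IIIB or HIV-2 ROD stock at 100–300 CCID50, with serial fivefold compound dilutions in triplicate wells. After 5 days, viability was read by MTT reduction at 540 and 690 nm, using the median OD of three wells. EC50 is the concentration giving 50% inhibition of virus-induced syncytium formation.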

In series [3] the test system is Human immunodeficiency virus 2. As to the kind of experiment: Antiviral activity against HIV-2 ROD infected human MT4 cells assessed as inhibition in viral syncytium formation by MTT assay. Type of series: functional, organism-based. To be noted: Human immunodeficiency virus 2, ISOLATE ROD. The method, boiled down: as §1
A short description of series [4]: Cytotoxicity against mock-infected human MT4 cells by MTT assay. Type of series: cell-based. In short, it runs like this: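 Mock-infected MT-4 cells (6 × 10⁵ cells/mL) were run in parallel with the infected wells, with serial fivefold compound dilutions in triplicate. After 5 days, viability was read by MTT at 540 and 690 nm, using the median OD of three wells. CC50 is the concentration that reduces OD540 of mock-infected controls by 50%.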
For orientation: Tetrazolium dyes change colour on reduction, which living cells bring about.

Series [5] is described as follows: Selectivity index, ratio of CC50 for human MT4 cells to EC50 for HIV-1 3B. It counts as toxicity, cell-based. The conditions noted are these: read-out: Ratio CC50/EC50. The method, boiled down:
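SI is the ratio CC50/EC50, both taken from parallel 5-day MTT assays in MT-4 cells. CC50 comes from mock-infected cells and EC50 from HIV-1 IIIB-infected cells.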

Series [6] has as its target Human immunodeficiency virus type 1 reverse transcriptase (Human immunodeficiency virus 1, UniProt Q72547). As to the kind of experiment: Inhibition of recombinant HIV-1 RT assessed as inhibition of biotin-dUTP incorporation by colorimetric analysis. The method, boiled down: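 Highly purified recombinant HIV-1 RT was used with a […] homopolymer template primer. Nucleotides were linked to a microtiter plate, and incorporated biotin-dUTP was detected colorimetrically. IC50 is the concentration inhibiting biotin-dUTP incorporation by 50%.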

Bounds are passed on as bounds.

By EC50 is commonly meant the concentration that produces a half-maximal response. A word on the CC50: it is the concentration at which the toxic effect on the cells reaches its halfway point. Turning to `Cc1cc(C)c(-n2c(SCC(=O)Nc3cccnc3Cl)nc3cnccc32)c(C)c1`, the EC50 was > 22 µM in series [1], 1.7 µM in series [2] and > 22 µM in series [3]. The CC50 in series [4] was 22 µM. Besides, the selectivity ratio in series [5] was 12.
With `Cc1cc(C)c(-n2c(SCC(=O)Nc3ccccc3[N+](=O)[O-])nc3cnccc32)c(C)c1`, the EC50 was > 9.9 µM in series [1], 5.7 µM in series [2] and > 9.9 µM in series [3]. The CC50 in series [4] was 9.9 µM. Further, in series [5], the selectivity ratio amounted to 2.
Regarding `CC(=O)c1ccc(NC(=O)CSc2nc3cnccc3n2-c2c(C)cc(C)cc2C)c(Br)c1`, the results for the EC50 in series [1], in series [2] and in series [3] were > 61 µM, 0.99 µM and > 61 µM, respectively. The same compound returned a CC50 in series [4] of 61 µM. For the same compound, the selectivity ratio in series [5] was 61.
Take `Cc1cc(C)c(-n2c(SCC(=O)Nc3ccc(Cl)cc3Cl)nc3cnccc32)c(C)c1`: the figures for the EC50 in series [1], in series [2] and in series [3] were > 140 µM, ≥ 1.1 µM and > 140 µM, respectively. Half-maximal cytotoxicity in series [4] (CC50) was put at 140 µM. Besides, the selectivity ratio in series [5] was ≤ 127.
`COC(=O)c1ccc(NC(=O)CSc2nc3cnccc3n2-c2c(C)cc(C)cc2C)c(Br)c1`: the EC50 was > 27 µM in series [1], ≥ 2.5 µM in series [2] and > 27 µM in series [3]. Also, in series [4], the CC50 stood at 27 µM. Also, in series [5], the selectivity ratio is ≤ 11.
For `CCOC(=O)c1ccc(NC(=O)CSc2nc3cnccc3n2-c2c(C)cc(C)cc2C)c(Br)c1`, the EC50 in series [1] was > 22 µM; in series [2], 4.7 µM; in series [3] it was > 22 µM. Moreover, half-maximal cytotoxicity in series [4] (CC50) was put at 22 µM. Further, the selectivity ratio in series [5] was 5.
As to `Cc1cc(C)c(-n2c(SCC(=O)Nc3ccc([N+](=O)[O-])cc3Cl)nc3cnccc32)c(C)c1`, the EC50 in series [1] is > 29 µM; in series [2] it was 1.4 µM; in series [3], > 29 µM. For the same compound, in series [4], the half-maximal cytotoxic concentration (CC50) came out at 29 µM. In series [5], the selectivity ratio is 20.
The IC50 is the point on the concentration scale where inhibition reaches its midpoint. Take `Cc1cc(C)c(-n2c(SCC(=O)Nc3ccc(S(N)(=O)=O)cc3Br)nc3cnccc32)c(C)c1`: the EC50 in series [1] is > 9.7 µM; in series [2] it was 0.21 µM; in series [3], > 9.7 µM. This compound also came in with a CC50 in series [4] of 9.7 µM. Further, in series [6], the IC50 is 4.4 µM. The selectivity ratio in series [5] turned out to be 46.

The values above are taken from ChEMBL document CHEMBL2086251, “Arylazolyl(azinyl)thioacetanilides. Part 10: design, synthesis and biological evaluation of novel substituted imidazopyridinylthioacetanilides as potent HIV-1 inhibitors” (Bioorg Med Chem, 2012).
